Test results reported in ChEMBL document CHEMBL1130274, “Fibrinogen receptor (GPIIb-IIIa) antagonists derived from 5,6-bicyclic templates. Amidinoindoles, amidinoindazoles, and amidinobenzofurans containing the N-alpha-sulfonamide carboxylic acid function as potent platelet aggregation inhibitors” (J Med Chem, 1997).

Legend:
Format in all cases: protein-complex assay
[1] = biological target: Integrin alpha-IIb/beta-3 (Homo sapiens, UniProt P05106+P08514); assay: Inhibitory activity of fibrinogen binding to purified immobilized glycoprotein (fibrinogen receptor).
Chain of Integrin alpha-IIb/beta-3 (P05106 27-788 limits assumed): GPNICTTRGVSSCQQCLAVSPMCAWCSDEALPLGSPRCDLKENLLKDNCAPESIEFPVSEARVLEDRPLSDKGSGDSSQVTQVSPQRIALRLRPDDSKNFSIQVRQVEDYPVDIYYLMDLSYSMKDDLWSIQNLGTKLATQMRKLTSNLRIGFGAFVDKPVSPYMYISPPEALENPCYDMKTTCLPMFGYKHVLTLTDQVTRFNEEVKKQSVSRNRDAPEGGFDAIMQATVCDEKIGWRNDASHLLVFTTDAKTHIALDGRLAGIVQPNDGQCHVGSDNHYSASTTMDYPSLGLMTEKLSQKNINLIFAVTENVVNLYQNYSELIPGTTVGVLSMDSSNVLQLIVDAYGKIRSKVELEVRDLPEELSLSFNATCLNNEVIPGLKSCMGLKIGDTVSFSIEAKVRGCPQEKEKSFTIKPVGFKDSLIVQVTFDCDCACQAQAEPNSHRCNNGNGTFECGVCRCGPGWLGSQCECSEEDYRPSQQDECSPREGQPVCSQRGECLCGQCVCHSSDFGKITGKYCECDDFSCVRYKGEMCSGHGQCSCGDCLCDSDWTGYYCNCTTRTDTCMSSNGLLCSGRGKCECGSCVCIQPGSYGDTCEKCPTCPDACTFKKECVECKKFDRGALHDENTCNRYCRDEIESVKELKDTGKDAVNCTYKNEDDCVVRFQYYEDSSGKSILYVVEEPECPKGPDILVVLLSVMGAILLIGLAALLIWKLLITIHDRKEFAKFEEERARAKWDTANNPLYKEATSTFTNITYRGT
Chain of Integrin alpha-IIb/beta-3 (P08514 32-887 limits assumed): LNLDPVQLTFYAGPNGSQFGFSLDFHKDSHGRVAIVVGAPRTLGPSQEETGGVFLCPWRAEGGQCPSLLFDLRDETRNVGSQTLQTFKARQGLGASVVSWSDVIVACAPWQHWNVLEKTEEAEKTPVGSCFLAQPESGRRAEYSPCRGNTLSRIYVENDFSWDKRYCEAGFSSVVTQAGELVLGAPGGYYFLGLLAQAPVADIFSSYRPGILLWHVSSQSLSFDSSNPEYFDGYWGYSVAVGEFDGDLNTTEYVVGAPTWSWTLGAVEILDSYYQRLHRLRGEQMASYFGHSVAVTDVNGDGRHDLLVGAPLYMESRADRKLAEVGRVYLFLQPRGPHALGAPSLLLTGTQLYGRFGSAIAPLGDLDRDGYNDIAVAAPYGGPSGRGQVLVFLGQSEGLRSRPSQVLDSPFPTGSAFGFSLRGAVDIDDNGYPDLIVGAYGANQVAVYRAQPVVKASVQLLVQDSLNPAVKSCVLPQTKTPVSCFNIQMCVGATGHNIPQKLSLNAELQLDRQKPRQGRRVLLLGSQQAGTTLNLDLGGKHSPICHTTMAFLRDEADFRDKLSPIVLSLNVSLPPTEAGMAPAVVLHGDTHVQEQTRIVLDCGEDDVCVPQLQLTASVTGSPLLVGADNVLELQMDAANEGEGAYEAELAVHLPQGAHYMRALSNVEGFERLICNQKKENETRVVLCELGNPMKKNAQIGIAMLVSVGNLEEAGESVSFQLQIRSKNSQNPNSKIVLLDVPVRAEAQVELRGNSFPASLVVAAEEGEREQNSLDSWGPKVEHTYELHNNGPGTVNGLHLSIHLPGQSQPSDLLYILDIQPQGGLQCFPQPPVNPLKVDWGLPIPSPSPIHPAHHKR
Chain of Integrin alpha-IIb/beta-3 (P08514 891-1039 limits assumed): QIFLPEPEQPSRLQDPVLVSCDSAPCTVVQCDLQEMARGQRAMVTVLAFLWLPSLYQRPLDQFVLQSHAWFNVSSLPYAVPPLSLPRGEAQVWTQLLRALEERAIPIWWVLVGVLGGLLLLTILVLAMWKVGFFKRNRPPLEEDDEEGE

Integrin alpha-V/beta-3 [2] = biological target: T1, Integrin alpha-V/beta-3 (Homo sapiens, UniProt P05106+P06756); assay: Inhibition of vitronectin binding to the purified immobilized vitronectin receptor (alpha v, beta 3).
T1 sequence (P05106 27-788 limits assumed): as the sequence (P05106 27-788 limits assumed) above
T1 sequence (P06756 31-889 limits assumed): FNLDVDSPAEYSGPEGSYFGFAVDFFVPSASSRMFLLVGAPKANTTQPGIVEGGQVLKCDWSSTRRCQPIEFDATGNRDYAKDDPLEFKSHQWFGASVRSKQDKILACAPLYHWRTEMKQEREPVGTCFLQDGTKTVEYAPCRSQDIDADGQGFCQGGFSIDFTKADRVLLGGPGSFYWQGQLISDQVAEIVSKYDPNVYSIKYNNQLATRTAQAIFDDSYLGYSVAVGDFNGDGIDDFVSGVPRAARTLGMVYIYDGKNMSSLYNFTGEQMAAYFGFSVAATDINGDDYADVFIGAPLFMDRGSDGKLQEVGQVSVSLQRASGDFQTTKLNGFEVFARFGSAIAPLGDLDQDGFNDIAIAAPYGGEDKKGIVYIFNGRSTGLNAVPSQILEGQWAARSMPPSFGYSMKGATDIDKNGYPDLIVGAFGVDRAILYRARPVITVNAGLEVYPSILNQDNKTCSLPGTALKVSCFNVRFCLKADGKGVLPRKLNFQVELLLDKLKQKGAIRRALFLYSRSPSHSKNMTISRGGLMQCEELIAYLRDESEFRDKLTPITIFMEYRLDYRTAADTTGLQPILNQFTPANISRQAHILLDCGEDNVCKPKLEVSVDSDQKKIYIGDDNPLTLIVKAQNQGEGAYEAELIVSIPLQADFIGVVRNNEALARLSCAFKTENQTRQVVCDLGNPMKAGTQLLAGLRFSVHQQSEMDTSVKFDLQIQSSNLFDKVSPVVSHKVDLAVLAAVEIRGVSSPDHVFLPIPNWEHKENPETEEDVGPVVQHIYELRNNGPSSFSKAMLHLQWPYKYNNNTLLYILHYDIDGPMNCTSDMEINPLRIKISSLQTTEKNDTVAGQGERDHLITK
T1 sequence (P06756 891-1048 limits assumed): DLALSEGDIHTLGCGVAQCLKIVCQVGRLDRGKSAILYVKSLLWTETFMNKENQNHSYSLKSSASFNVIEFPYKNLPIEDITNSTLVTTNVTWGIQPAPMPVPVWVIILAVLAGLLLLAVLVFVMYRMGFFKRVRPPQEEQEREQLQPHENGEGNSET
Summary of the method: (§1)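 Solid-phase microtiter assay. Purified integrin (GPIIb-IIIa or αvβ3) was coated at 1 μg/well overnight at 4 °C in Tris pH 7.4 buffer with CaCl2, then blocked with 35 mg/mL BSA for 2–3 h. Biotinylated fibrinogen or vitronectin (20 nM final) plus compound was incubated 3 h at room temperature. Bound ligand was detected with alkaline phosphatase anti-biotin antibody and pNPP at 405 nm.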

Integrin alpha-V/beta-3 [3] = biological target: T1, Integrin alpha-V/beta-3; assay: Inhibition of vitronectin binding to purified immobilized vitronectin receptor alpha v beta3; summary of the method: as §1

| SMILES | IC50 [1] | IC50 (Integrin alpha-V/beta-3 [2]) | IC50 (Integrin alpha-V/beta-3 [3]) |
| --- | --- | --- | --- |
| N=C(N)c1ccc2oc(C(=O)NCCC(=O)NC[C@H](NS(=O)(=O)c3ccccc3)C(=O)O)cc2c1 | 1.8 nM | > 100000 nM |  |
| C#CC(CC(=O)O)NC(=O)CCNC(=O)c1cc2cc(C(=N)N)ccc2o1 (stereo not given) | 40 nM | > 100000 nM |  |
| N=C(N)c1ccc2oc(C(=O)NCCC(=O)NC[C@H](NS(=O)(=O)c3ccc(I)cc3)C(=O)O)cc2c1 | 2 nM | > 100000 nM |  |
| N=C(N)c1ccc2[nH]c(C(=O)NC(CC(=O)NC(CC(=O)O)c3ccccc3)C(F)(F)F)cc2c1 (stereo not given) | 10000 nM |  |  |
| N=C(N)c1ccc2[nH]c(C(=O)NCCC(=O)NC(CC(=O)O)c3ccccc3)cc2c1 (stereo not given) | 1000 nM |  |  |
| N=C(N)c1ccc2oc(C(=O)NCCC(=O)NC(CC(=O)O)c3ccccc3)cc2c1 (stereo not given) | 150 nM | 60000 nM |  |
| N=C(N)c1ccc2[nH]c(C(=O)NCC(=O)NC(CC(=O)O)c3ccccc3)cc2c1 (stereo not given) | 10000 nM |  |  |
| COc1ccc(C(CC(=O)O)NC(=O)CCNC(=O)c2cc3cc(C(=N)N)ccc3o2)cc1OC (stereo not given) | 40 nM |  |  |
| N=C(N)c1ccc2oc(C(=O)NCCC(=O)NC(CC(=O)O)c3cc(F)ccc3F)cc2c1 (stereo not given) | 125 nM | > 100000 nM |  |
| N=C(N)c1ccc2[nH]c(C(=O)N3CCC(C(=O)NC(CC(=O)O)c4ccccc4)CC3)cc2c1 (stereo not given) | 6000 nM |  |  |
| N=C(N)c1ccc2oc(C(=O)NCCC(=O)NCCC(=O)O)cc2c1 | 20 nM | > 100000 nM |  |
| N=C(N)c1ccc2oc(C(=O)NCCC(=O)NC(CC(=O)O)C(F)(F)F)cc2c1 (stereo not given) | 40 nM | > 100000 nM |  |
| N=C(N)c1ccc2oc(C(=O)NCCC(=O)NC(CC(=O)O)c3cc(F)cc(F)c3)cc2c1 (stereo not given) | 100 nM | > 100000 nM |  |
| CN(CCC(=O)NC(CC(=O)O)c1ccccc1)C(=O)c1cc2cc(C(=N)N)ccc2o1 (stereo not given) | 150 nM | > 100000 nM |  |
| CCCCS(=O)(=O)N[C@@H](CNC(=O)CCNC(=O)c1cc2cc(C(=N)N)ccc2o1)C(=O)O | 2 nM | > 100000 nM |  |
| CN(C)c1cccc2c(S(=O)(=O)N[C@@H](CNC(=O)CCNC(=O)c3cc4cc(C(=N)N)ccc4o3)C(=O)O)cccc12 | 2 nM | > 100000 nM |  |

| SMILES | IC50 [1] | IC50 (Integrin alpha-V/beta-3 [2]) | IC50 (Integrin alpha-V/beta-3 [3]) |
| --- | --- | --- | --- |
| N=C(N)c1ccc2[nH]c(C(=O)Nc3cccc(C(=O)NC(CC(=O)O)c4ccccc4)c3)cc2c1 (stereo not given) | 50000 nM |  |  |
| N=C(N)c1ccc2oc(C(=O)N3CCC[C@@H]3C(=O)NC(CC(=O)O)c3ccccc3)cc2c1 (stereo not given in full) | 1000 nM |  |  |
| N=C(N)c1ccc2oc(C(=O)NCCC(=O)NC[C@H](N)C(=O)O)cc2c1 | 40 nM | > 100000 nM |  |
| N=C(N)c1ccc2oc(C(=O)NCCC(=O)NC(CC(=O)O)c3cccnc3)cc2c1 (stereo not given) | 40 nM | 100000 nM |  |
| N=C(N)c1ccc2oc(C(=O)N3Cc4ccccc4CC3C(=O)NC(CC(=O)O)c3ccccc3)cc2c1 (stereo not given) | 500 nM |  |  |
| CC(C)(NC(=O)c1cc2cc(C(=N)N)ccc2[nH]1)C(=O)NC(CC(=O)O)c1ccccc1 (stereo not given) | > 100000 nM |  |  |
| N=C(N)c1ccc2oc(C(=O)NCCC(=O)NC(CC(=O)O)c3ccc(F)c(F)c3)cc2c1 (stereo not given) | 200 nM | > 100000 nM |  |
| CN(CC(=O)NC(CC(=O)O)c1ccccc1)C(=O)c1cc2cc(C(=N)N)ccc2[nH]1 (stereo not given) | 10000 nM |  |  |
| N=C(N)c1ccc2oc(C(=O)NCC(=O)NC(CC(=O)O)c3ccccc3)cc2c1 (stereo not given) | 300 nM |  |  |
| CC(CC(=O)NC(CC(=O)O)c1ccccc1)NC(=O)c1cc2cc(C(=N)N)ccc2[nH]1 (stereo not given) | 2500 nM | 125000 nM |  |
| CN(CCC(=O)NC(CC(=O)O)c1ccccc1)C(=O)c1cc2cc(C(=N)N)ccc2[nH]1 (stereo not given) | 20 nM |  | > 100000 nM |
| N=C(N)c1ccc2oc(C(=O)N3CCCC(C(=O)NC(CC(=O)O)c4ccccc4)C3)cc2c1 (stereo not given) | 400 nM |  |  |
| CCCCS(=O)(=O)NC(CNC(=O)CCNC(=O)c1c[nH]c2cc(C(=N)N)ccc12)C(=O)O (stereo not given) | 2 nM | > 100000 nM |  |
| CCCCS(=O)(=O)NC(CNC(=O)CCNC(=O)c1[nH]nc2cc(C(=N)N)ccc12)C(=O)O (stereo not given) | 2 nM | > 100000 nM |  |
| CC(CC(=O)NC(CC(=O)O)c1ccccc1)NC(=O)c1cc2cc(C(=N)N)ccc2o1 (stereo not given) | 20 nM | > 100000 nM |  |
